Data: PubChem BioAssay AID540295 (The Scripps Research Institute Molecular Screening Center, 2011)
About 1,700 (0.47%) of roughly 360,000 compounds were called active. This is one part of a sample in which actives are shown more often than they occur. A number with no mark means an inactive call.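 How the source made its calls: active means inhibition above its plate's cutoff, the mean of tested wells on that plate plus 3 SD (cut at about 29% in these data); inactive means the rest.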

molecular target: Melanocortin receptor 4 (Homo sapiens) (UniProt P32245); experiment: MC4R antagonists of cAMP signaling, primary screen, cell-based, TR-FRET, antagonist arm of biased-ligand search (AID 540295); settings: MC4R-expressing cells, MTII-stimulated cAMP, LANCE TR-FRET; at 6.5 µM; active compounds read high;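 further: 0% = Melanotan II alone and 100% = Melanotan II plus saturating MCL0020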
Sequence (P32245 whole entry, looked up): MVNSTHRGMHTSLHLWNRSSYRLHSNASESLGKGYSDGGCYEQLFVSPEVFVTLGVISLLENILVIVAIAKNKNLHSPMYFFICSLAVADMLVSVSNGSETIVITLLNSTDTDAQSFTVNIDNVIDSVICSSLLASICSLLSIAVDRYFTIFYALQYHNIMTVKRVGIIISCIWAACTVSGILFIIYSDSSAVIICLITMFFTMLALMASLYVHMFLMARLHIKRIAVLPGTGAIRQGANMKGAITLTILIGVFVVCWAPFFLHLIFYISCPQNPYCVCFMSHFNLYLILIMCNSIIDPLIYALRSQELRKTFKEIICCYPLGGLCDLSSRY
In short: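 Material: human MC4R-expressing U2OS cells. Probe or stimulus: Melanotan II challenge. Dosing: 6.5 µM single dose. Times: 30-min compound, 1-h challenge, 1-h detection, room temperature. Technique: TR-FRET with Eu-cAMP and labeled anti-cAMP, 671 nm. Replication: singlicate.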

In the case of COc1cccc(N2C(=O)NC(=O)/C(=C\c3ccc([N+](=O)[O-])s3)C2=O)c1, the inhibition is reported as 28.6% (active).
In the case of Cc1cccc(N2C(=O)NC(=O)/C(=C\c3cnn(-c4ccccc4)c3)C2=O)c1, the inhibition is reported as 35.2% (active).

Point of comparison: O=C(N/N=C/c1c(O)n(C2CC2)c(=S)[nH]c1=O)c1ccccc1Cl, inhibition 20.1%. Against it:
- c1ccc(CCNC2CCCCCC2)cc1 — lower, 17.4%
- COc1cc(OC)cc(C2(C#N)CCN(C)CC2)c1 — lower, 17%
- O=C(NC(=S)N1C[C@H]2C[C@H](C1)c1cccc(=O)n1C2)c1ccc(F)cc1 — lower, 7.13%
- Cc1c(C(=O)O)cccc1-n1c(C)cc(/C=C2\C(=O)NC(=O)N(c3ccc4c(c3)OCO4)C2=O)c1C — lower, 5.16%
- CCN1CCN(c2ccc([N+](=O)[O-])cc2C#N)CC1 — lower, -10.7%
- CC(C)c1c(CN(C)C(C)Cc2ccccc2)n(C)n(-c2ccccc2)c1=O (stereo not given) — lower, 10.7%
- CC(=O)c1c(O)n(C2CCCCCC2)c(=O)[nH]c1=O — lower, 2.26%
